Measured values from publication PMC7072008 (ACS infectious diseases, 2020).
Where two headings read alike, the source gives them in different places.

Columns and labels:
[1] = target: T1, TGR (GSSG reducing activity) (Schistosoma mansoni, UniProt Q962Y6); test: TGR inhibition assay, GSSG reduction; format: biochemical; settings: read-out: IC50 (GSSG); GSSG as substrate
T1 sequence (Q962Y6 1-598): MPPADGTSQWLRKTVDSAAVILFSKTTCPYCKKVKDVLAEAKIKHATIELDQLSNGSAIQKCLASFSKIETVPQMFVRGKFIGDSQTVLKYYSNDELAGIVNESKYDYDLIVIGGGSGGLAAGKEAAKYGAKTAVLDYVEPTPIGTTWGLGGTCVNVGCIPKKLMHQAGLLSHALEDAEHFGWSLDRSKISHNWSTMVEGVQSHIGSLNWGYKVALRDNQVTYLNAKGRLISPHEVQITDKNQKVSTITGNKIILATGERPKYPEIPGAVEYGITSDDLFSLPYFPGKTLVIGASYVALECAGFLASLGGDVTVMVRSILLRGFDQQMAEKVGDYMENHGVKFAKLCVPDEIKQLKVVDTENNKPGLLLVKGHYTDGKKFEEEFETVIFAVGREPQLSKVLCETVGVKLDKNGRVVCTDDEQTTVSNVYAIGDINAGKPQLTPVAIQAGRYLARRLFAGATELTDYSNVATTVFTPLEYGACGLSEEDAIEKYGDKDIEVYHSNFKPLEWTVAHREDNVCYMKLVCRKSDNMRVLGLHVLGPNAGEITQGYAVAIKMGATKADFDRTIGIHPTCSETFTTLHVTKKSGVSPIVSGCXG
In short: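 Recombinant wild-type S. mansoni TGR (selenoprotein) was expressed in E. coli BL21 (DE3) with a His-SUMO tag. The tag was removed, leaving Gly-Ser-His at the N-terminus. Inhibition was measured as enzymatic GSSG reduction, run in triplicate.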

S. mansoni adult worms [2] = test: Brief; parameters: species or system Schistosoma mansoni
Schistosoma mansoni TGR = settings: read-out: TGR IC50 qHTS, cited from earlier work
[3] = target: T2, TGR (DTNB reducing activity) (Schistosoma mansoni, UniProt Q962Y6); test: TGR inhibition confirmatory assay, DTNB reduction; format: biochemical
T2 sequence (Q962Y6 1-598): T1 sequence (Q962Y6 1-598)

hGR = target: T3, hGR (Homo sapiens, UniProt P00390); test: Inhibition of human glutathione reductase; format: biochemical; settings: for Inhibition of hGR: at 2 mM (concentrations as high as 2 mM); for IC50: read-out: hGR IC50; for hGR IC50 fold higher than for TGR: selectivity TGR versus hGR
T3 sequence (P00390 44-522): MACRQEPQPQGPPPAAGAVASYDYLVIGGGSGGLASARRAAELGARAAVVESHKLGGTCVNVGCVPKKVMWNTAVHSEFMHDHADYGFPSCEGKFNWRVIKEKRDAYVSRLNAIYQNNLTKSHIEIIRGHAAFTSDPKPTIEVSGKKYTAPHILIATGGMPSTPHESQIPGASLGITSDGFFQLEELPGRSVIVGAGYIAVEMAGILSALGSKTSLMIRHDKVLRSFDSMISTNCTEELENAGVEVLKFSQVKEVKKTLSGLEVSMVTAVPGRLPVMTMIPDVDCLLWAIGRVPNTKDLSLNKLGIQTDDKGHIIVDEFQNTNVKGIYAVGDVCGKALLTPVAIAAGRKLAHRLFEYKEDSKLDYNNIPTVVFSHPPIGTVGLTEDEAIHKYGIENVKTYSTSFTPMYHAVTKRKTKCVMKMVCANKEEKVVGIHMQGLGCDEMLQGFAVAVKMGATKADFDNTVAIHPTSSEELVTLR

[4] = target: TGR activities (DTNB and GSSG reduction) in S. mansoni adult worms (Schistosoma mansoni, UniProt Q962Y6); test: TGR activity in homogenates of treated worms; settings: worms cultured in 50 μM compound, harvested before any worm death
In short: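 Adult S. mansoni from infected Swiss-Webster mice, about 10 worm pairs per 1 mL RPMI with 10% FCS, 10 mM glutamine and penicillin/streptomycin, pre-cultured 24 h. Exposed to 50 μM compound in DMSO, refreshed daily; DMSO controls. Worms collected at set times, washed, homogenized and centrifuged; protein measured. NADPH-dependent DTNB and GSSG reduction assayed in triplicate versus time-matched controls.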

TGR [5] = target: T4, TGR (Schistosoma mansoni, UniProt Q962Y6); test: NADPH oxidase activity of inhibited TGR; format: biochemical; settings: for H2O2 production compared with untreated TGR: Amplex Red and horseradish peroxidase; for Decrease of NADPH consumption compared with uninhibited TGR: after treatment and desalting
T4 sequence (Q962Y6 1-598): T1 sequence (Q962Y6 1-598)

S. mansoni schistosomula = test: Schistosomula; parameters: species or system Schistosoma mansoni
[6] = system: S. mansoni juvenile worms; test: Ex vivo juvenile worm killing, continuous exposure; parameters: species or system Schistosoma mansoni
S. japonicum adult worms = test: Ex vivo adult worm killing, continuous exposure; settings: 12.5 μM, 120 h
S. mansoni adult worms [7] = test: Ex vivo adult worm killing, continuous exposure; parameters: species or system Schistosoma mansoni; settings: for LD50 against S. mansoni adult worms: 5 days incubation, media and compounds replaced daily
[8] = cited from earlier work
Schistosoma mansoni = settings: overnight exposure; cited from earlier work
TGR [9] = target: T4, TGR; test: TGR dimer/monomer analysis by native PAGE; settings: native PAGE after reaction with compound
[10] = system: S. haematobium adult worms; test: Ex vivo adult worm killing, continuous exposure; settings: 10 μM
TGR [11] = target: T4, TGR; test: NADPH-dependence and reversibility of TGR inhibition; format: biochemical; settings: for Reversibility of TGR inhibition: incubation with NADPH, activity 30 minutes and 3 hours after desalting
parasites = settings: 5 μM (physiological concentration); cited from earlier work
schistosomes = settings: cited from earlier work
[12] = PubChem BioAssay, ref AID485364
[13] = read-out: IC50 (DTNB), DTNB as substrate
[14] = read-out: TGR IC50 Confirm, confirmatory assay
[15] = 20 μM, then 5 days in media without compound
[16] = 100 μM, then 5 days in media without compound
[17] = 50 μM, then 5 days in media without compound

| Structure (SMILES) | IC50 [1] [µM] | IC50 (Schistosoma mansoni TGR; [12]) [µM] | IC50 [3, 13] [µM] | IC50 [3, 14] [µM] | Inhibition of hGR (hGR) | S. mansoni adult worm killing after 1 hr exposure (S. mansoni adult worms [2]; [15]) | LD50 against S. mansoni adult worms (S. mansoni adult worms [7]) [µM] | Sm Somula, dead (S. mansoni schistosomula; 10 μM, 24 h) | also measured |
| --- | --- | --- | --- | --- | --- | --- | --- | --- | --- |
| CCOC(=O)C(C(=O)OCC)c1cc(Br)c2noc3c2c1C(=O)c1ccccc1-3 [Compound 6] | 0.15 ± 0.02 | 0.631 | 0.14 ± 0.01 | 0.14 | 25% |  |  |  | S. mansoni adult worm killing after 1 hr exposure (S. mansoni adult worms [2]; all concentrations tested (10, 20, 50, 100 μM)): no worm killing; Inhibition of TGR activity (DTNB and GSSG reduction) in worm homogenates [4]: ~ 60% |
| Oc1ccc(CNc2cccc(C(F)(F)F)c2)c2cccnc12 [Compound 7] | 0.13 ± 0.03 | 0.316 | 0.09 ± 0.02 | 0.09 | did not inhibit | 10% | 18.2 |  | H2O2 production compared with untreated TGR (TGR [5]): less H2O2 than untreated TGR; Induction of NADPH oxidase activity in TGR (NADPH consumption, superoxide production) (TGR [5]; TGR 500 nM, NADPH 100 μM, 30 min, 20 μM for 1, 2, 5-8, 50 μM for 3 and 4, desalted): lowest NADPH oxidase activity; Decrease of NADPH consumption compared with uninhibited TGR (TGR [5]): about 50%; S. mansoni adult worm killing after 1 hr exposure (S. mansoni adult worms [2]; [16]): 80%; Sm Somula, dead (S. mansoni schistosomula; 12.5 μM, 120 h): 12.5 μM 120 h 61% d^‡; Sm juvenile, dead ([6]; 12.5 μM, 120 h): 12.5 μM 120 h 8% d^‡; Adult worms Sj, dead (S. japonicum adult worms): 12.5 μM 120 h no killing; Adult worms Sm, dead (S. mansoni adult worms [7]; 12.5 μM, 120 h): 12.5 μM 120 h 43% d^‡; Cytotoxicity against mammalian cells compared with schistosome worms (Vero cells): notable exception |
| COc1ccc([N+](=O)[O-])c(S(=O)(=O)c2ccc(Cl)cc2)n1 [Compound 5, TRi-1] | 0.05 ± 0.01 | 0.1 | 0.06 ± 0.01 | 0.06 |  | about 10% | 10.1 | 10 μM 24 h 100% d^‡ | S. mansoni adult worm killing after 1 hr exposure (S. mansoni adult worms [2]; [17]): 60%; Tolerability in animal models ([8]; in vivo): well tolerated; IC50 (hGR): 104 µM; hGR IC50 fold higher than for TGR (hGR): 1700 fold; Sm juvenile, dead ([6]; 10 μM, 120 h): 10 μM 120 h 57% d^‡ |
| O=C(C1CCCCC1)N1CC(=O)N2CCc3ccccc3C2C1 (stereo not shown) [praziquantel, reference compound] |  |  |  |  |  |  | 0.5 |  | S. mansoni adult worm killing after 1 hr exposure (S. mansoni adult worms [2]; [16]): 20%; LD50 of praziquantel (Schistosoma mansoni): 40 µM |
| O=[N+]([O-])c1ccc2c(c1)S(=O)(=O)C=C2 [Compound 4, Stattic] | 2.2 ± 0.2 |  | 2.01 ± 0.14 | 2.01 |  | about 10% | 7.08 | 10 μM 24 h 100% d^‡ | S. mansoni adult worm killing after 1 hr exposure (S. mansoni adult worms [2]; [17]): 100%; Monomer formation of TGR (TGR [9]): No evidence for monomer formation; IC50 (Schistosoma mansoni TGR; ref Li et al. 2015 [18]): 5.44 µM; Tolerability in animal models ([8]; animal models of different diseases): well tolerated; IC50 (hGR): 30.7 µM; hGR IC50 fold higher than for TGR (hGR): 15 fold; Sm juvenile, dead ([6]; 10 μM, 72 h): 10 μM 72 h 100% d^‡; Adult worms Sm, dead (S. mansoni adult worms [7]; 10 μM, 144 h): 10 μM 144 h 76% d^‡ |
| Cc1c(-c2cnccn2)ssc1=S [oltipraz, reference compound] |  |  |  |  |  |  | 2 |  |  |
| CCN(c1ccccc1)S(=O)(=O)c1ccc(NC(=O)c2nc(S(C)(=O)=O)ncc2Cl)cc1 [Compound 2] | 0.23 ± 0.03 | 0.398 | 0.21 ± 0.02 | 0.21 | did not inhibit | 40% | 9.07 | 10 μM 24 h 100% d^‡ | Sm juvenile, dead ([6]; 10 μM, 24 h): 10 μM 24 h 100% d^‡ |
| COC(=O)CS(=O)(=O)c1nnc(C(Cc2ccccc2)NC(=O)OC(C)(C)C)o1 (stereo not shown) [Compound 1] | 0.39 ± 0.07 |  | 0.33 ± 0.07 | 0.33 | did not inhibit | 60% | 8.41 | 10 μM 24 h 99% d^‡ | Adult worms Sh, dead ([10]; 144 h): 10 μM 144 h 67% d^‡; Sm juvenile, dead ([6]; 10 μM, 120 h): 10 μM 120 h 39% d^‡ |
| COc1ccc(C(Nc2cc(C)ccn2)c2ccc3ccc(C)nc3c2O)cc1 (stereo not shown) [Compound 8] | 0.33 ± 0.05 | 0.398 | 0.13 ± 0.04 | 0.13 | did not inhibit | 10% | 12.4 |  | H2O2 production compared with untreated TGR (TGR [5]): same low amounts of H2O2 as untreated TGR; S. mansoni adult worm killing after 1 hr exposure (S. mansoni adult worms [2]; [16]): 30%; Reversibility of TGR inhibition (TGR [11]): reversible inhibition; Sm Somula, dead (S. mansoni schistosomula; 10 μM, 120 h): 10 μM 120 h 20% d^‡; Sm juvenile, dead ([6]; 10 μM, 120 h): 10 μM 120 h 24% d^‡; Adult worms Sj, dead (S. japonicum adult worms): 12.5 μM 120 h 56% d^‡; Adult worms Sm, dead (S. mansoni adult worms [7]; 12.5 μM, 120 h): 12.5 μM 120 h 53% d^‡ |
| CC(=O)OC[C@H]1O[C@@H]([S-])[C@H](OC(C)=O)[C@@H](OC(C)=O)[C@@H]1OC(C)=O.CCP(CC)CC.[Au+] [auranofin] |  |  |  |  |  |  |  |  | Killing of parasites in culture (parasites): kill parasites rapidly; H2O2 production compared with untreated TGR (TGR [5]): same low amounts of H2O2 as untreated TGR; Decrease of NADPH consumption compared with uninhibited TGR (TGR [5]): about 50%; TGR inhibition in the absence of NADPH (TGR [11]; compounds at 20 times the IC50, TGR 50 nM, incubation without NADPH, desalting): found to inhibit TGR; Reversibility of TGR inhibition (TGR [11]): irreversible inhibitors of TGR; Cure of infected mice (schistosomes): partially cure infected mice |
| O=c1c(Cl)c(-n2cc(CO)nn2)cnn1-c1ccccc1 [Compound 3] | 2.49 ± 0.11 |  | 2.84 ± 0.08 | 2.84 | 19% | about 10% | 4.9 | 10 μM 24 h 100% d^‡ | Adult worms Sh, dead ([10]; 96 h): 10 μM 96 h 100% d^‡; S. mansoni adult worm killing after 1 hr exposure (S. mansoni adult worms [2]; [17]): 80%; IC50 (Schistosoma mansoni TGR; ref Li et al. 2015 [18]): 6.3 µM; Sm juvenile, dead ([6]; 10 μM, 48 h): 10 μM 48 h 100% d^‡; Adult worms Sm, dead (S. mansoni adult worms [7]; 10 μM, 72 h): 10 μM 72 h 100% d^‡ |
